# Compound activity from PubChem.
# Hits are enriched below; roughly 3.7% of the tested compounds scored in any of these assays.
# KCNK9 inh – blocks the human KCNK9 two-pore domain potassium channel | HEK293 KCNK9, FluxOR thallium flux fluorescence; hits give low values | AID 488922 | 310,000 tested, 1.2% active | B-score at 10 µM;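 active means ratio B-score over 3 SD below the library mean, with starting fluorescence within 5 SD of its mean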;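 further: negative B-score means less thallium flux so channel inhibition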
# Target sequence (Q9NPC2 whole entry, looked up, the tested form may be a part): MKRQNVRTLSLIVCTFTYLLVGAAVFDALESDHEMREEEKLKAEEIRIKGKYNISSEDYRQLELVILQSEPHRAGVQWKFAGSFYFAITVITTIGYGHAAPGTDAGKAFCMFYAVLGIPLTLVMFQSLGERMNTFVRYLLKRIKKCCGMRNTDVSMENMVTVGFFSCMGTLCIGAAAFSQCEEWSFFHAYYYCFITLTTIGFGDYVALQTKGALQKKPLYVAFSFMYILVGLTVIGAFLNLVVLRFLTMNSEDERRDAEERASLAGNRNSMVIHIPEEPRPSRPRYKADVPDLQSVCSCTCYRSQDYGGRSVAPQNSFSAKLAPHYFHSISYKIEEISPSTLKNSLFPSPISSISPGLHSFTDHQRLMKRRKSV
# KCNQ1 inh – blocks the human KCNQ1 potassium channel | P51787 | CHO-K1 KCNQ1, FluxOR thallium flux fluorescence; hits give high values | B-score at 10 µM | 310,000 tested, 1.3% active | AID 2642;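 active means compounds whose thallium flux B-score, printed positive for inhibition, exceeds three library SD while starting fluorescence stays within three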;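 further: channel opened by potassium depolarization with thallium stimulus after 20 min compound exposure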
# Kir21 inh – inhibitors of mouse Kir2.1 inward-rectifier potassium channel. B-score at 10 µM. AID 1672. HEK293-Kir2.1, FluxOR thallium flux fluorescence; hits give low values. P35561. 310,000 tested, 0.85% active;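 active means fluorescence ratio B-score at or below minus 3 SD of library scores, with starting-brightness B-score within 2 SD, cut at about -4.2 in these data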;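 further: channel flux triggered by added potassium and thallium sulfate stimulus; B-score of peak minus minimum fluorescence over baseline after thallium stimulus; more negative B-score means stronger Kir2.1 block with less thallium influx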
# KCNK3 block – human KCNK3 channel inhibition, primary screen; O14649; CHO-KCNK3 thallium flux, FluxOR fluorescence; hits give low values; B-score at 10 µM; 340,000 tested, 0.84% active; AID 602410;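 active means B-score under library mean minus 4 SD, starting fluorescence ratio at most library mean plus 5 SD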;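 further: more negative B-score means stronger inhibition of thallium flux through KCNK3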
# hERG protect – shields human hERG channel from block by proarrhythmic agents; 310,000 tested, 0.51% active; CHO-hERG, FluxOR thallium flux, dofetilide IC70 present; Q12809; AID 1511; activation (rescue from dofetilide block), less the hit threshold, % at 10 µM;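 active means activation above the mean of controls blocked by dofetilide plus 5 SD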;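 further: thallium influx through hERG after potassium depolarization seen as dye fluorescence rise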
# KCNQ1 pot – human KCNQ1 channel potentiation or activation | P51787 | CHO-K1 KCNQ1, thallium flux FluxOR fluorescence; hits give high values | B-score at 10 µM | 310,000 tested, 0.35% active | AID 2648;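 active means fluorescence ratio B-score, a plate-corrected score, at least three library SD, with initial intensity B-score within 5 SD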
#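 Medium – assay buffer, equal DMSO in all wells · Material – CHO-K1 cell line with stable KCNQ1 potassium channel expression · Signal – kinetic FluxOR thallium fluorescence, 10-s 1-Hz baseline, 110-s post-stimulus read · Compound – single concentration per compound, DMSO matched to controls · Schedule – 37 °C overnight plating, 90-min dark dye load, 20-min compound pretreatment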
# KCNK3 inh conf – confirmation of human KCNK3 two-pore domain potassium channel inhibitors; ratio percent of control, % at 10 µM; CHO-KCNK3 thallium flux, FluxOR fluorescence; 0% buffer, 100% carvedilol maximal block; shares compounds with KCNK3 block; 2,400 tested, 99% active; AID 651638;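 active means ratio percent of control, averaged over triplicates, above buffer control mean plus 5 SD, cut at about 64% in these data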;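 further: ratio is the fluorescence rise from min to max over baseline after thallium stimulus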
# KCNK3 noninduced – KCNK3 inhibitor counter-screen hit in non-induced cells. shares compounds with KCNK3 block. non-induced KCNK3 parental cells, FluxOR thallium flux; hits give low values. thallium flux ratio (lower = more inhibition) at 10 µM. 2,400 tested, 40% active. AID 651747;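 active means thallium flux ratio, averaged over three wells, more than 5 SD below the buffer control mean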;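 further: host cells are CHO cells without KCNK3 induction; ratio is peak minus trough fluorescence over baseline then normalized to buffer controls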
# * marks the source's active call; other numbers are inactive results; i = inactive; · = no result shown.
SMILES,KCNK9 inh,KCNQ1 inh,Kir21 inh,KCNK3 block,hERG protect,KCNQ1 pot,KCNK3 inh conf,KCNK3 noninduced
C=CCn1c(SCC(=O)N2CC(=O)Nc3ccccc32)nc2scc(-c3cccs3)c2c1=O,-7.4*,i,1.9,-13*,-15,i,110*,i
N#Cc1nc(COc2ccccc2)oc1N1CCCCCC1,i,i,0.06,i,-15,i,·,·
Nn1cnnc1SCC(=O)N1CCc2ccccc2C1,·,·,·,i,·,·,·,·
Cc1ccccc1-c1nc(CS(=O)CC(=O)NC(C)CCc2ccccc2)c(C)o1 (stereo not drawn),i,i,0.82,i,-13,i,·,·
COc1cc2ccccc2cc1C(=O)Nc1nccs1,i,i,-0.26,-9.6*,-13,i,94*,i
COCCn1c(SCC(=O)Nc2cccnc2Cl)nc2ccccc21,·,·,·,i,·,·,·,·
Cc1c(/C=N/NC(=O)c2ccccc2O)c2ccccn2c1C(=O)c1ccc(F)cc1,-7.9*,10*,0.1,-11*,-20,i,129*,0.16*
COc1ccc(COC(=O)C2CCN(S(=O)(=O)c3ccc(OC)c(OC)c3)CC2)cc1,·,·,·,i,·,·,·,·
COc1cccc(CN2C(=NC(=O)CCC3CCCC3)SC3CS(=O)(=O)CC32)c1 (stereo not drawn),i,i,1.4,i,-8,i,·,·
COc1ccc(OC)c(NC(=O)c2sc3ncnc(N4CCN(c5ccccn5)CC4)c3c2C)c1,i,i,1.8,-9.1*,-1,i,104*,i
COc1cccc2cc(C(C)N(CCCN3CCOCC3)C(=S)Nc3ccc(C)cc3)oc12 (stereo not drawn),i,i,0.38,-9.5*,-9,i,105*,i
CSc1ccccc1C(=O)Nc1ccc(C)c(C)c1,i,i,1.5,-8.9*,-5,i,87*,i
COc1cccc(-c2nc(NC(C)C)c3ccccc3n2)c1O,i,i,2.1,i,-13,i,·,·
O=[N+]([O-])c1ccc(S(=O)(=O)Nc2nc3ccccc3nc2Nc2ccccc2)cc1,i,i,1.4,-11*,-9,i,107*,i
COc1ccc(NC(=O)CN2CCN(c3ccccc3)CC2)cc1,i,i,0.63,i,-3,i,·,·
C=CCn1c(SCC(=O)N2CCN(C(=O)c3ccco3)CC2)nc2sc(CC)cc2c1=O,i,i,0.13,-11*,-16,i,120*,0.15*
COc1ccc(N=C2SC(CC(=O)Nc3ccccc3)C(=O)N2Cc2ccccn2)cc1 (stereo not drawn),i,i,0.31,i,-9,i,·,·
COc1ccccc1CNC(=O)c1sccc1-c1ccccc1,i,i,-6.6*,-10*,-7,i,103*,i
O=C(COC(=O)C1CCN(c2ccc(C(F)(F)F)cn2)CC1)NCc1cccc(Cl)c1,·,·,·,i,·,·,·,·
Cc1c(Cc2ccccc2)sc(/N=C/c2ccc3ccccc3c2)c1C(N)=O,·,·,·,i,·,·,·,·
O=C(c1cc(-c2cccc(Cl)c2)on1)N1CCCCCC1,i,i,-1.1,-10*,-3,i,114*,i
C/C(=N/Oc1nc(C)cc(C)n1)c1ccc(Cl)cc1Cl,i,i,1.6,i,-4,i,·,·
CCn1c(=O)c(C(=O)Nc2ccc(C)cc2C)c(O)c2ccccc21,i,i,0.91,i,-4,i,·,·
COC(=O)C1=C(C)N(C2CCCCC2)C(=O)/C1=C\c1cccs1,i,i,-0.5,-9.8*,2,i,98*,0.14*
Cc1cc(C)cc(C(=O)Nc2cccc(NC(=O)c3ccco3)c2)c1,-8*,i,-0.3,-11*,-11,i,101*,i
SMILES,KCNK9 inh,KCNQ1 inh,Kir21 inh,KCNK3 block,hERG protect,KCNQ1 pot,KCNK3 inh conf,KCNK3 noninduced
O=C(Nc1nc(-c2ccncc2)cs1)c1ccco1,i,i,-0.42,i,-8,i,·,·
COc1ccc(C(OCC(O)CN(C)C2CCCCC2)c2ccc(OC)cc2)cc1 (stereo not drawn),i,i,-2.4,i,-11,i,·,·
COc1ccccc1CCN1CCCC(CN(C)Cc2ccc(OCCO)cc2)C1 (stereo not drawn),i,i,0.62,i,-10,i,·,·
CSC1=NSC2=NC(=O)/C(=C\c3ccc(OC(=O)c4ccco4)cc3)C(=N)N12,i,i,-0.62,i,-12,i,·,·
COc1ccc(OC)c(-c2csc(N(Cc3ccco3)C(=O)c3ccco3)n2)c1,-7.3*,i,-0.21,-12*,-7,i,102*,i
O=C(Nc1ccccc1)c1ccc(-c2ccc(Br)cc2)o1,i,i,0.03,i,-5,i,·,·
COc1ccc(Br)cc1CNC(=O)CN1C(=O)C(c2ccccc2)Oc2cccnc21 (stereo not drawn),i,i,-0.55,-10*,-10,i,95*,i
CCC(C)c1ccc(NC(=O)C2CC3CCC2C3)cc1 (stereo not drawn),-6.6*,i,0.01,-9.4*,-9,i,116*,i
CN(C)S(=O)(=O)c1cccc(NC(=O)COc2ccccc2C(=O)NCc2ccccc2)c1,·,·,·,-12*,·,·,119*,0.16*
Cc1c(C(=O)Nc2ccc(Cl)cc2)c2ccccn2c1CCc1ccncc1,i,i,-0.35,-9.7*,-7,i,109*,0.14*
CCN1C=C(Cc2ccc(F)cc2)C2=C(C1)C(c1ccc(F)cc1)C(C#N)=C(N)O2 (stereo not drawn),i,i,-1.6,-9.7*,-12,i,110*,i
Cc1ccccc1OCC(O)Cn1c2ccccc2c2ccccc21 (stereo not drawn),-6.7*,i,-1.2,-9.7*,-5,i,131*,0.13*
COc1ccc(C2C(=O)NN=C2C)cc1 (stereo not drawn),·,·,·,i,·,·,·,·
Cc1cc(CN2CCN(CC(=O)Nc3cc(Cl)ccc3-n3cncn3)CC2)no1,·,·,·,i,·,·,·,·
O=C(Nc1cccc(-c2nc3cccnc3s2)c1)c1ccco1,i,i,-0.67,i,-14,i,·,·
